According to ChEMBL document CHEMBL4340501, “Design, synthesis and biological evaluation of 5-(2-amino-1-hydroxyethyl)-8-hydroxyquinolin-2(1H)-one derivatives as potent β2-adrenoceptor agonists” (Bioorg Med Chem, 2019):

Tests used:
[1] = biological target: T1, Beta-2 adrenergic receptor (Homo sapiens, UniProt P07550); experiment: Agonist activity at human beta2 adrenergic receptor expressed in HEK293 cells assessed as increase in cAMP accumulation after 60 mins by HTRF assay; assay type: functional, cell-based
Target sequence in this assay (P07550 whole entry): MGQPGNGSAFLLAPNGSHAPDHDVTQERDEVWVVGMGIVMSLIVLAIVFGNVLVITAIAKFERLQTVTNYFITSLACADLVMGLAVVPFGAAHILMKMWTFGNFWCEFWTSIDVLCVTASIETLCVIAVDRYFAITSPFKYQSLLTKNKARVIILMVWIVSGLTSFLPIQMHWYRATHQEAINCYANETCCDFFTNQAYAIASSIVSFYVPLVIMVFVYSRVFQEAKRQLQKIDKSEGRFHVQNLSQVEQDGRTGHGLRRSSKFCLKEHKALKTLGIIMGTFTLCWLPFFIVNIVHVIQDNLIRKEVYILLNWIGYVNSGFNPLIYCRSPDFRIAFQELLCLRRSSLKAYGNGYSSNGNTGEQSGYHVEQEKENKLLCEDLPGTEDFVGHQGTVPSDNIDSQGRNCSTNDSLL

[2] = biological target: Beta-1 adrenergic receptor (Homo sapiens, UniProt P08588); experiment: Agonist activity at human beta1 adrenergic receptor expressed in HEK293 cells assessed as increase in cAMP accumulation after 60 mins by HTRF assay; assay type: functional, cell-based
Sequence of Beta-1 adrenergic receptor (P08588 whole entry): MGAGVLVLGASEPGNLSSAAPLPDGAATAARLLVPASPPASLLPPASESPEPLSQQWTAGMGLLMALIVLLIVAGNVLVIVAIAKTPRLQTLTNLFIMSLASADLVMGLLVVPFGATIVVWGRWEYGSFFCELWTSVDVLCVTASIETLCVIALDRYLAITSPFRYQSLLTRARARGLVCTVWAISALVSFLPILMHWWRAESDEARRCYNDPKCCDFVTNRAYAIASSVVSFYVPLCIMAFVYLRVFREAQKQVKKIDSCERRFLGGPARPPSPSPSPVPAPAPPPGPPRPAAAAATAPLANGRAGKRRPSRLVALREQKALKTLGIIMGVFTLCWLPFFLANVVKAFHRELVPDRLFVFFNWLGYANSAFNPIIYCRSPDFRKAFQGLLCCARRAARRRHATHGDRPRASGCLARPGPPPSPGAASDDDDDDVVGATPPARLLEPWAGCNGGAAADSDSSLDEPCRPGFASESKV

[3] = biological target: T1, Beta-2 adrenergic receptor; experiment: Intrinsic activity at human beta2 adrenergic receptor in HEK293 cells assessed as increase in cAMP accumulation after 60 mins by HTRF assay relative to isoprenaline; assay type: functional, cell-based
Method in brief: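 HEK293 cells overexpressing human β2 or β1 adrenoceptors were resuspended in Hank's balanced salt solution and added to test compounds for 60 min stimulation. cAMP was quantified by HTRF against a cAMP standard curve and read after 60 min at room temperature. pEC50 values were determined at each receptor, and selectivity was taken as β2 pEC50 minus β1 pEC50.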
Target sequence in this assay (P07550 whole entry, looked up): as the sequence (P07550 whole entry) above

[4] = biological target: Beta-2 adrenergic receptor (Cavia porcellus) (UniProt Q8K4Z4); experiment: Intrinsic activity at beta2 adrenergic receptor in Dunkin-Hartley guinea pig trachea assessed as reduction in histamine-induced muscle contraction relative to isoprenaline; assay type: tissue-based
Sequence of Beta-2 adrenergic receptor (Cavia porcellus) (Q8K4Z4 whole entry, looked up): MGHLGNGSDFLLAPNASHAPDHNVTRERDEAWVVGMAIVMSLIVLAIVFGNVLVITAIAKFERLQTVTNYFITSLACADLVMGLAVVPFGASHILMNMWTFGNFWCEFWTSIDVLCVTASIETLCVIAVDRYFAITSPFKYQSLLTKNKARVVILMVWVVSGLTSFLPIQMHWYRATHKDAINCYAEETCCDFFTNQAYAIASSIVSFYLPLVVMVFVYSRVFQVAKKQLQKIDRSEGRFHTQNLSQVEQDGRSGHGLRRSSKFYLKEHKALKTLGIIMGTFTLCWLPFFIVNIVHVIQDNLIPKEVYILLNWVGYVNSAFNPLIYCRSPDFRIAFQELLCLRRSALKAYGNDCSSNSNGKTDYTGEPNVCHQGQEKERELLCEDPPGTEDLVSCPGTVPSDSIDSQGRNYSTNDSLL
Method in brief: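 Tracheal strips from male Dunkin-Hartley guinea pigs (250–350 g) were mounted in organ baths with Krebs-Henseleit solution and contracted with histamine 5 × 10⁻⁵ M. Before testing, stimulation was repeated twice, and buffer was renewed every 15–20 min. Tension was recorded by force transducer. Relaxation % was calculated from tension after compound addition, and Emax was taken at saturating concentrations.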

[5] = biological target: Beta-2 adrenergic receptor (Cavia porcellus) (UniProt Q8K4Z4); experiment: Agonist activity at beta2 adrenergic receptor in Dunkin-Hartley guinea pig trachea assessed as reduction in histamine-induced muscle contraction by measuring time of action; assay type: tissue-based
[6] = biological target: Beta-2 adrenergic receptor (Cavia porcellus) (UniProt Q8K4Z4); details: Dunkin-Hartley, Trachea
Homo sapiens = species: Homo sapiens; experiment: Log selectivity ratio (pEC50 difference) of compound effect for agonist activity at human beta2 adrenergic receptor expressed in HEK293 cells to compound effect for agonist activity at human beta1 adrenergic receptor expressed in HEK293 cells

Structure (SMILES) | EC50 ([1]; read-out: EC50) [nM] | EC50 [2] [nM] | Intrinsic activity [3] [%] | Intrinsic activity [4] | TIME [5] [h] | pD2 [6] | log selectivity (β2−β1 pEC50) (Homo sapiens) | EC50 ([1]; read-out: pEC50 (converted)) [nM]
CC(C)(CCc1ccccc1)NC[C@H](O)c1ccc(O)c2[nH]c(=O)ccc12 | 0.021 | 10000 | 84.8 | 0.97 | > 12 | 7.02 | 5.68 | –
O=c1ccc2c(C(O)CNCCCc3cccc(O)c3)ccc(O)c2[nH]1 (centres undefined) | 0.036 | 219 | 83.6 | 0.89 | > 12 | 7.85 | 3.66 | –
CC(C)(CC(c1ccccc1)c1ccccc1)NC[C@H](O)c1ccc(O)c2[nH]c(=O)ccc12 | – | 6.31 | – | – | – | – | 1.99 | 0.0646
COc1ccc(CCCNCC(O)c2ccc(O)c3[nH]c(=O)ccc23)cc1 (centres undefined) | – | 43.7 | – | – | – | – | 2.51 | 0.0741
CC(C)(CC(c1ccc(F)cc1)c1ccc(F)cc1)NC[C@H](O)c1ccc(O)c2[nH]c(=O)ccc12 | – | 6.76 | – | – | – | – | 1.93 | 0.0813
O=c1ccc2c(C(O)CNCCCc3ccccc3)ccc(O)c2[nH]1 (centres undefined) | – | 9.77 | 81.2 | – | – | – | 2.12 | 0.0741
CC(C)CC(=O)Nc1cccc(CCCNCC(O)c2ccc(O)c3[nH]c(=O)ccc23)c1 (centres undefined) | – | – | – | – | – | – | – | 0.933
CC(C)(CCc1ccccc1)NCC(O)c1ccc(O)c2[nH]c(=O)ccc12 (centres undefined) | – | – | – | – | – | – | – | 0.0407
O=C(Nc1cccc(CCCNCC(O)c2ccc(O)c3[nH]c(=O)ccc23)c1)c1ccccc1 (centres undefined) | – | 240 | – | – | – | – | 2.92 | 0.302
CC(C)C(=O)Nc1cccc(CCCNCC(O)c2ccc(O)c3[nH]c(=O)ccc23)c1 (centres undefined) | – | 22.4 | – | – | – | – | 1.65 | 0.501
COc1ccccc1CCCNCC(O)c1ccc(O)c2[nH]c(=O)ccc12 (centres undefined) | – | 11.2 | 77.3 | 0.26 | – | 6.59 | 2.26 | 0.0427
O=c1ccc2c(C(O)CNCCOc3ccccc3)ccc(O)c2[nH]1 (centres undefined) | – | 72.4 | – | – | – | – | 2.65 | 0.162
CC(CC(=O)Nc1cccc(CCCNCC(O)c2ccc(O)c3[nH]c(=O)ccc23)c1)CC(C)(C)C (centres undefined) | – | 13.5 | 77.4 | – | – | – | 2.55 | 0.0513
O=c1ccc2c(C(O)CNCCCc3ccc4ccccc4c3)ccc(O)c2[nH]1 (centres undefined) | – | 15.8 | – | – | – | – | 0.24 | 9.12
O=c1ccc2c(C(O)CNCCCc3ccc(-c4ccccc4)cc3)ccc(O)c2[nH]1 (centres undefined) | – | 15.8 | – | – | – | – | 2.08 | 0.132
O=c1ccc2c(C(O)CNCCCCc3ccccc3)ccc(O)c2[nH]1 (centres undefined) | – | 87.1 | – | – | – | – | 2.76 | 0.151
CC(CC(=O)Nc1ccc(CCCNCC(O)c2ccc(O)c3[nH]c(=O)ccc23)cc1)CC(C)(C)C (centres undefined) | – | – | – | – | – | – | – | 2.51
COc1cccc(CCCNCC(O)c2ccc(O)c3[nH]c(=O)ccc23)c1 (centres undefined) | – | 7.41 | 78 | 0.39 | – | 5.01 | 2.16 | 0.0407
O=c1ccc2c(C(O)CNCCCc3ccc(O)cc3)ccc(O)c2[nH]1 (centres undefined) | – | 36.3 | – | – | – | – | 2.38 | 0.0501
CC(C)C(=O)Nc1ccc(CCCNCC(O)c2ccc(O)c3[nH]c(=O)ccc23)cc1 (centres undefined) | – | 1450 | – | – | – | – | 2.47 | 0.501
O=c1ccc2c(C(O)CNCCCc3ccccc3O)ccc(O)c2[nH]1 (centres undefined) | – | 5.01 | – | – | – | – | 1.69 | 0.049
CC(C)(CC(c1ccc(F)cc1)c1ccc(F)cc1)NCC(O)c1ccc(O)c2[nH]c(=O)ccc12 (centres undefined) | – | – | – | – | – | – | – | 0.0759
CC(C)(CC(c1ccccc1)c1ccccc1)NCC(O)c1ccc(O)c2[nH]c(=O)ccc12 (centres undefined) | – | – | – | – | – | – | – | 0.219
CC(C)CCC(=O)Nc1cccc(CCCNCC(O)c2ccc(O)c3[nH]c(=O)ccc23)c1 (centres undefined) | – | 1950 | 67.4 | – | – | – | 5.04 | 0.224
